Test results from ChEMBL document CHEMBL4689842, “EUbOPEN Chemogenomics Library wave 1” (2021).

Test system: HEK-293T
Test: Multiplex assay against HEK293T;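 on Population Tubulin-Different-Phenotype (%): share of the cells with healthy nuclei that show this phenotype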
Assay type: toxicity, cell-based
Conditions: human
Procedure, shortened: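 Live cells were stained at seeding with Hoechst33342, BioTracker Green Microtubule Cytoskeleton Dye, MitoTracker Red and Annexin V Alexa Fluor 680. Following compound addition, they were imaged on a CQ1 microscope at 37°C and 5% CO2 and gated by CellPathfinder machine learning into Hoechst high-intensity objects or normal cells, with normal cells split into healthy, pyknosed or fragmented nuclei and pyknosed cells into mitotic or apoptotic. Tubulin, mitochondrial-mass and membrane-permeability phenotypes are per cents of healthy-nucleus cells.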

[1] = 12 h, 1 µM, compound concentration 1 uM, replicate 1
[2] = 12 h, 1 µM, compound concentration 1 uM, replicate 2
[3] = 12 h, 10 µM, compound concentration 10 uM, replicate 1
[4] = 12 h, 10 µM, compound concentration 10 uM, replicate 2
[5] = 24 h, 1 µM, compound concentration 1 uM, replicate 1
[6] = 24 h, 1 µM, compound concentration 1 uM, replicate 2
[7] = 24 h, 10 µM, compound concentration 10 uM, replicate 1
[8] = 24 h, 10 µM, compound concentration 10 uM, replicate 2
[9] = 48 h, 1 µM, compound concentration 1 uM, replicate 1
[10] = 48 h, 1 µM, compound concentration 1 uM, replicate 2
[11] = 48 h, 10 µM, compound concentration 10 uM, replicate 1
[12] = 48 h, 10 µM, compound concentration 10 uM, replicate 2

Compound: CN(c1cc(C(F)(F)F)nc(OCCC(=O)O)n1)c1cccc2c1CCC2
- Population Apoptotic (%) [1]: 44%
- Population Fragmented Nuclei (%) [1]: 21%
- Population Healthy Nuclei (%) [1]: 34%
- Population Hoechst High Intensity Objects (%) [1]: 14%
- Population Membrane Permeable-Phenotype (%) [1]: 3%
- Population Mitochondria Different-Phenotype (%) [1]: 67%
- Population Mitotic Cells (%) [1]: 55%
- Population Normal (%) [1]: 85%
- Population Pyknosed Nuclei (%) [1]: 44%
- Population Tubulin-Different-Phenotype (%) [1]: 29%
- Total Cell Count [1]: 189
- Population Apoptotic (%) [2]: 12%
- Population Fragmented Nuclei (%) [2]: 4%
- Population Healthy Nuclei (%) [2]: 49%
- Population Hoechst High Intensity Objects (%) [2]: 4%
- Population Membrane Permeable-Phenotype (%) [2]: 8%
- Population Mitochondria Different-Phenotype (%) [2]: 15%
- Population Mitotic Cells (%) [2]: 87%
- Population Normal (%) [2]: 95%
- Population Pyknosed Nuclei (%) [2]: 46%
- Population Tubulin-Different-Phenotype (%) [2]: 14%
- Total Cell Count [2]: 193
- Population Apoptotic (%) [3]: 37%
- Population Healthy Nuclei (%) [3]: 49%
- Population Hoechst High Intensity Objects (%) [3]: 16%
- Population Membrane Permeable-Phenotype (%) [3]: 1%
- Population Mitochondria Different-Phenotype (%) [3]: 69%
- Population Mitotic Cells (%) [3]: 62%
- Population Normal (%) [3]: 83%
- Population Pyknosed Nuclei (%) [3]: 41%
- Population Tubulin-Different-Phenotype (%) [3]: 28%
- Total Cell Count [3]: 223
- Population Apoptotic (%) [4]: 8%
- Population Fragmented Nuclei (%) [4]: 8%
- Population Healthy Nuclei (%) [4]: 42%
- Population Hoechst High Intensity Objects (%) [4]: 2%
- Population Membrane Permeable-Phenotype (%) [4]: 6%
- Population Mitochondria Different-Phenotype (%) [4]: 14%
- Population Mitotic Cells (%) [4]: 91%
- Population Normal (%) [4]: 97%
- Population Pyknosed Nuclei (%) [4]: 49%
- Population Tubulin-Different-Phenotype (%) [4]: 9%
- Total Cell Count [4]: 233
- Population Apoptotic (%) [5]: 34%
- Population Fragmented Nuclei (%) [5]: 18%
- Population Healthy Nuclei (%) [5]: 30%
- Population Hoechst High Intensity Objects (%) [5]: 11%
- Population Membrane Permeable-Phenotype (%) [5]: 1%
- Population Mitochondria Different-Phenotype (%) [5]: 53%
- Population Mitotic Cells (%) [5]: 65%
- Population Normal (%) [5]: 88%
- Population Pyknosed Nuclei (%) [5]: 51%
- Population Tubulin-Different-Phenotype (%) [5]: 32%
- Total Cell Count [5]: 193
- Population Apoptotic (%) [6]: 21%
- Population Fragmented Nuclei (%) [6]: 8%
- Population Healthy Nuclei (%) [6]: 65%
- Population Hoechst High Intensity Objects (%) [6]: 4%
- Population Membrane Permeable-Phenotype (%) [6]: 10%
- Population Mitochondria Different-Phenotype (%) [6]: 13%
- Population Mitotic Cells (%) [6]: 78%
- Population Normal (%) [6]: 95%
- Population Pyknosed Nuclei (%) [6]: 25%
- Population Tubulin-Different-Phenotype (%) [6]: 28%
- Total Cell Count [6]: 250
- Population Apoptotic (%) [7]: 33%
- Population Fragmented Nuclei (%) [7]: 12%
- Population Healthy Nuclei (%) [7]: 50%
- Population Hoechst High Intensity Objects (%) [7]: 11%
- Population Membrane Permeable-Phenotype (%) [7]: 4%
- Population Mitochondria Different-Phenotype (%) [7]: 37%
- Population Mitotic Cells (%) [7]: 66%
- Population Normal (%) [7]: 88%
- Population Pyknosed Nuclei (%) [7]: 37%
- Population Tubulin-Different-Phenotype (%) [7]: 22%
- Total Cell Count [7]: 256
- Population Apoptotic (%) [8]: 9%
- Population Fragmented Nuclei (%) [8]: 2%
- Population Healthy Nuclei (%) [8]: 68%
- Population Hoechst High Intensity Objects (%) [8]: 3%
- Population Membrane Permeable-Phenotype (%) [8]: 3%
- Population Mitochondria Different-Phenotype (%) [8]: 11%
- Population Mitotic Cells (%) [8]: 90%
- Population Normal (%) [8]: 96%
- Population Pyknosed Nuclei (%) [8]: 29%
- Population Tubulin-Different-Phenotype (%) [8]: 19%
- Total Cell Count [8]: 291
- Population Apoptotic (%) [9]: 45%
- Population Fragmented Nuclei (%) [9]: 21%
- Population Healthy Nuclei (%) [9]: 36%
- Population Hoechst High Intensity Objects (%) [9]: 16%
- Population Membrane Permeable-Phenotype (%) [9]: 1%
- Population Mitochondria Different-Phenotype (%) [9]: 22%
- Population Mitotic Cells (%) [9]: 54%
- Population Normal (%) [9]: 83%
- Population Pyknosed Nuclei (%) [9]: 41%
- Population Tubulin-Different-Phenotype (%) [9]: 24%
- Total Cell Count [9]: 228
- Population Apoptotic (%) [10]: 7%
- Population Fragmented Nuclei (%) [10]: 7%
- Population Healthy Nuclei (%) [10]: 84%
- Population Hoechst High Intensity Objects (%) [10]: 3%
- Population Membrane Permeable-Phenotype (%) [10]: 10%
- Population Mitochondria Different-Phenotype (%) [10]: 4%
- Population Mitotic Cells (%) [10]: 92%
- Population Normal (%) [10]: 96%
- Population Pyknosed Nuclei (%) [10]: 8%
- Population Tubulin-Different-Phenotype (%) [10]: 21%
- Total Cell Count [10]: 472
- Population Apoptotic (%) [11]: 36%
- Population Fragmented Nuclei (%) [11]: 15%
- Population Healthy Nuclei (%) [11]: 56%
- Population Hoechst High Intensity Objects (%) [11]: 6%
- Population Membrane Permeable-Phenotype (%) [11]: 1%
- Population Mitochondria Different-Phenotype (%) [11]: 14%
- Population Mitotic Cells (%) [11]: 63%
- Population Normal (%) [11]: 93%
- Population Pyknosed Nuclei (%) [11]: 27%
- Population Tubulin-Different-Phenotype (%) [11]: 11%
- Total Cell Count [11]: 351
- Population Apoptotic (%) [12]: 10%
- Population Fragmented Nuclei (%) [12]: 5%
- Population Healthy Nuclei (%) [12]: 83%
- Population Hoechst High Intensity Objects (%) [12]: 2%
- Population Membrane Permeable-Phenotype (%) [12]: 4%
- Population Mitochondria Different-Phenotype (%) [12]: 3%
- Population Mitotic Cells (%) [12]: 89%
- Population Normal (%) [12]: 97%
- Population Pyknosed Nuclei (%) [12]: 11%
- Population Tubulin-Different-Phenotype (%) [12]: 12%
- Total Cell Count [12]: 593
